≈ marks a conversion by molar mass, not a printed value.
Key:
CHO-K1 = assay: Cytotoxicity against CHOK1 cells assessed as reduction in cell viability; format: cell-based; details: Cricetulus griseus
[1] = system: Mycobacterium tuberculosis; assay: Antimycobacterial activity against Mycobacterium tuberculosis H37Rv; format: functional
Outline: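 Drug-sensitive M. tuberculosis H37Rv grown in a glycerol-containing medium; MIC99 is the minimum concentration that inhibits growth of 99% of the bacterial population.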

## CC(=O)O[C@H]1C[C@@]2(C)[C@@H](C[C@@H](O)[C@H]3[C@@]4(C)CC[C@@H](O)[C@@H](C)[C@@H]4CC[C@@]32C)/C1=C(\CCC=C(C)C)C(=O)O [FUSIDIC ACID]
CHO-K1
  IC50: > 194 µM
[1]
  MIC99: 0.6 µM (≈ 0.31 µg/mL)

## CC(=O)O[C@H]1C[C@@]2(C)[C@@H](C[C@@H](O)[C@H]3[C@@]4(C)CC[C@@H](O)[C@@H](C)[C@@H]4CC[C@@]32C)/C1=C(\CCCC(C)C)C(=O)NNS(C)(=O)=O
CHO-K1
  IC50: 97.8 µM
[1]
  MIC99: 10 µM (≈ 6.11 µg/mL)

## CCCCCCCCCCCCCCNC(=O)/C(CCC=C(C)C)=C1\[C@@H](OC(C)=O)C[C@@]2(C)[C@H]1C[C@@H](O)[C@H]1[C@@]3(C)CC[C@@H](O)[C@@H](C)[C@@H]3CC[C@@]12C
CHO-K1
  IC50: > 140 µM
[1]
  MIC99: > 125 µM

## CCCCCCCCCCCCNC(=O)/C(CCC=C(C)C)=C1\[C@@H](OC(C)=O)C[C@@]2(C)[C@H]1C[C@@H](O)[C@H]1[C@@]3(C)CC[C@@H](O)[C@@H](C)[C@@H]3CC[C@@]12C
CHO-K1
  IC50: > 146 µM
[1]
  MIC99: > 125 µM

## CC(=O)O[C@H]1C[C@@]2(C)[C@@H](C[C@@H](O)[C@H]3[C@@]4(C)CC[C@@H](O)[C@@H](C)[C@@H]4CC[C@@]32C)/C1=C(\CCC=C(C)C)C(=O)NNS(C)(=O)=O
CHO-K1
  IC50: 92.2 µM
[1]
  MIC99: 10 µM (≈ 6.09 µg/mL)

## CC(=O)O[C@H]1C[C@@]2(C)[C@@H](C[C@@H](O)[C@H]3[C@@]4(C)CC[C@@H](O)[C@@H](C)[C@@H]4CC[C@@]32C)/C1=C(\CCC=C(C)C)C(=O)NN
CHO-K1
  IC50: 112 µM
[1]
  MIC99: 40 µM (≈ 21.2 µg/mL)

## CCCS(=O)(=O)NNC(=O)/C(CCC=C(C)C)=C1\[C@@H](OC(C)=O)C[C@@]2(C)[C@H]1C[C@@H](O)[C@H]1[C@@]3(C)CC[C@@H](O)[C@@H](C)[C@@H]3CC[C@@]12C
CHO-K1
  IC50: 79.7 µM
[1]
  MIC99: 40 µM (≈ 25.5 µg/mL)

## CCCCCCC(=O)O[C@@H]1CC[C@@]2(C)[C@@H](CC[C@@]3(C)[C@H]2[C@H](O)C[C@H]2/C(=C(\CCC=C(C)C)C(=O)O)[C@@H](OC(C)=O)C[C@@]23C)[C@@H]1C
CHO-K1
  IC50: 36.2 µM
[1]
  MIC99: 5 µM (≈ 3.14 µg/mL)

## CC(=O)O[C@H]1C[C@@]2(C)[C@@H](C[C@@H](O)[C@H]3[C@@]4(C)CC[C@@H](O)[C@@H](C)[C@@H]4CC[C@@]32C)/C1=C(\CCC=C(C)C)C(=O)NS(=O)(=O)c1ccccc1
CHO-K1
  IC50: 96.1 µM
[1]
  MIC99: > 125 µM

## CC(=O)O[C@H]1C[C@@]2(C)[C@@H](C[C@@H](O)[C@H]3[C@@]4(C)CC[C@@H](O)[C@@H](C)[C@@H]4CC[C@@]32C)/C1=C(\CCC=C(C)C)C(N)=O
CHO-K1
  IC50: 113 µM
[1]
  MIC99: > 125 µM

## CC(=O)O[C@H]1C[C@@]2(C)[C@@H](C[C@@H](O)[C@H]3[C@@]4(C)CC[C@@H](O)[C@@H](C)[C@@H]4CC[C@@]32C)/C1=C(\CCC=C(C)C)c1n[nH]c(=S)o1
CHO-K1
  IC50: 70 µM
[1]
  MIC99: 80 µM (≈ 45.8 µg/mL)

## CC(C)=CCC/C(C(=O)NNS(C)(=O)=O)=C1/[C@@H](O)C[C@@]2(C)[C@H]1C[C@@H](O)[C@H]1[C@@]3(C)CC[C@@H](O)[C@@H](C)[C@@H]3CC[C@@]12C
CHO-K1
  IC50: 32 µM
[1]
  MIC99: 40 µM (≈ 22.7 µg/mL)

## CC(=O)O[C@H]1C[C@@]2(C)[C@@H](C[C@@H](O)[C@H]3[C@@]4(C)CC/C(=N\O)[C@@H](C)[C@@H]4CC[C@@]32C)/C1=C(\CCC=C(C)C)C(=O)O
CHO-K1
  IC50: 164 µM
[1]
  MIC99: 2.5 µM (≈ 1.32 µg/mL)

## CC(=O)O[C@H]1C[C@@]2(C)[C@@H](C[C@@H](O)[C@H]3[C@@]4(C)CC[C@@H](O)[C@@H](C)[C@@H]4CC[C@@]32C)/C1=C(\CCC=C(C)C)C(=O)Nc1nn[nH]n1
CHO-K1
  IC50: > 171 µM
[1]
  MIC99: 40 µM (≈ 23.4 µg/mL)

## CCCCCCCCCCCCCCCCNC(=O)/C(CCC=C(C)C)=C1\[C@@H](OC(C)=O)C[C@@]2(C)[C@H]1C[C@@H](O)[C@H]1[C@@]3(C)CC[C@@H](O)[C@@H](C)[C@@H]3CC[C@@]12C
CHO-K1
  IC50: > 135 µM
[1]
  MIC99: > 125 µM

## CCO[C@H]1C[C@@]2(C)[C@@H](C[C@@H](O)[C@H]3[C@@]4(C)CC[C@@H](O)[C@@H](C)[C@@H]4CC[C@@]32C)/C1=C(\CCC=C(C)C)C(=O)O
CHO-K1
  IC50: 48.1 µM
[1]
  MIC99: 0.8 µM (≈ 0.402 µg/mL)

## CC(=O)O[C@H]1C[C@@]2(C)[C@@H](C[C@@H](O)[C@H]3[C@@]4(C)CC[C@@H](O)[C@@H](C)[C@@H]4CC[C@@]32C)/C1=C(\CCC=C(C)C)C(=O)NNC(=O)c1cccs1
CHO-K1
  IC50: 78.8 µM
[1]
  MIC99: 40 µM (≈ 25.6 µg/mL)

## CO[C@H]1C[C@@]2(C)[C@@H](C[C@@H](O)[C@H]3[C@@]4(C)CC[C@@H](O)[C@@H](C)[C@@H]4CC[C@@]32C)/C1=C(\CCC=C(C)C)C(=O)O
CHO-K1
  IC50: 29 µM
[1]
  MIC99: 18.7 µM (≈ 9.14 µg/mL)

## CC(=O)O[C@H]1C[C@@]2(C)[C@@H](C[C@@H](O)[C@H]3[C@@]4(C)CC[C@@H](O)[C@@H](C)[C@@H]4CC[C@@]32C)/C1=C(\CCC=C(C)C)C(=O)NNS(=O)(=O)c1ccc(C)cc1
CHO-K1
  IC50: 48.2 µM
[1]
  MIC99: > 125 µM

## CCCc1noc(/C(CCC=C(C)C)=C2\[C@@H](OC(C)=O)C[C@@]3(C)[C@H]2C[C@@H](O)[C@H]2[C@@]4(C)CC[C@@H](O)[C@@H](C)[C@@H]4CC[C@@]23C)n1
CHO-K1
  IC50: 68.2 µM
[1]
  MIC99: 80 µM (≈ 46.6 µg/mL)

## CC(=O)O[C@H]1C[C@@]2(C)[C@@H](C[C@@H](O)[C@H]3[C@@]4(C)CC[C@@H](O)[C@@H](C)[C@@H]4CC[C@@]32C)/C1=C(\CCC=C(C)C)C(=O)NS(C)(=O)=O
CHO-K1
  IC50: > 169 µM
[1]
  MIC99: 80 µM (≈ 47.5 µg/mL)

## CC(=O)O[C@H]1C[C@@]2(C)[C@@H](C[C@@H](O)[C@H]3[C@@]4(C)CC[C@@H](O)[C@@H](C)[C@@H]4CC[C@@]32C)/C1=C(\CCC=C(C)C)C(=O)NC#N
CHO-K1
  IC50: > 185 µM
[1]
  MIC99: 40 µM (≈ 21.6 µg/mL)

## CC(=O)O[C@H]1C[C@@]2(C)[C@@H](C[C@@H](O)[C@H]3[C@@]4(C)CC[C@@H](O)[C@@H](C)[C@@H]4CC[C@@]32C)/C1=C(\CCC=C(C)C)c1nc(-c2ccc(F)cc2)no1
CHO-K1
  IC50: 77.4 µM
[1]
  MIC99: > 125 µM

## CCc1noc(/C(CCC=C(C)C)=C2\[C@@H](OC(C)=O)C[C@@]3(C)[C@H]2C[C@@H](O)[C@H]2[C@@]4(C)CC[C@@H](O)[C@@H](C)[C@@H]4CC[C@@]23C)n1
CHO-K1
  IC50: 71.7 µM
[1]
  MIC99: > 125 µM

## CC(=O)O[C@H]1C[C@@]2(C)[C@@H](C[C@@H](O)[C@H]3[C@@]4(C)CC[C@@H](O)[C@@H](C)[C@@H]4CC[C@@]32C)/C1=C(\CCC=C(C)C)c1nc(C)no1
CHO-K1
  IC50: 47.8 µM
[1]
  MIC99: > 125 µM
